Reference: BindingDB's records for doi:10.1016/j.bmc.2022.116974 (University of Maryland, 2022)

Molecular target: Galectin-3 (Homo sapiens, UniProt P17931)
Test: Binding affinity to human galectin 3 by surface plasma resonance analysis
How it was run: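 Recombinant human Gal-3 amine-coupled to a CM5 chip (about 1000 RU) with an ethanolamine reference channel. Analytes were serially diluted in 0.01 M HEPES pH 7.4, 0.15 M NaCl and 0.005% P20, then run at 25 °C and 30 μL/min with 120 s association and 300 s dissociation, followed by 3 M MgCl2 regeneration. EC50 was taken from the fitted binding curve.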

Sequence of Galectin-3 (P17931 whole entry): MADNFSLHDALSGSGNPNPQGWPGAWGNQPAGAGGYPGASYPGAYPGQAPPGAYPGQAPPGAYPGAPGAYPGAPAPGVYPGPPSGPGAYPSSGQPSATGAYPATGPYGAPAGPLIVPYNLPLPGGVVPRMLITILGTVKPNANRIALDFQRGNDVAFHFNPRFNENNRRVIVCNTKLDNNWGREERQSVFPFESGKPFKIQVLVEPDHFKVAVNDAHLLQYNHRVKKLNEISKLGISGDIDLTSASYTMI

EC50 [µM]	Compound
> 1000	CC(=O)N[C@H]1[C@@H](OCCOCCOCCN=[N+]=[N-])O[C@H](CO)[C@H](O)[C@@H]1O
> 1000	CC(=O)N[C@H]1[C@@H](OCCOCCOCCN=[N+]=[N-])O[C@H](CO)[C@H](O)[C@@H]1O[C@@H]1O[C@H](CO)[C@H](O)[C@H](O)[C@H]1O
> 1000	[N-]=[N+]=NCCOCCOCCO[C@@H]1O[C@H](CO)[C@@H](O[C@@H]2O[C@H](CO)[C@H](O)[C@H](O)[C@H]2O)[C@H](O)[C@H]1O
